Bioassay records (PubChem BioAssay)
Only some compounds are listed: those with a hit (about 2.9% of all), similar ones and a draw of the others.
ABHD5 PLIN5 PPI: ABHD5-PLIN5 protein interaction inhibition | Q00G26+Q8WTS1 | AID 602281 | inhibition, % at 4 µM | Split G. princeps luciferase complementation, luminescence, 4 h | hit rate 0.78% among 360,000;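 active means inhibition above the mean inhibition across every tested compound plus 3 SD, cut at about 22% in these data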;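 further: 0% = DMSO only wells and the 100% control is not disclosed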
Target sequence (Q00G26 whole entry, looked up): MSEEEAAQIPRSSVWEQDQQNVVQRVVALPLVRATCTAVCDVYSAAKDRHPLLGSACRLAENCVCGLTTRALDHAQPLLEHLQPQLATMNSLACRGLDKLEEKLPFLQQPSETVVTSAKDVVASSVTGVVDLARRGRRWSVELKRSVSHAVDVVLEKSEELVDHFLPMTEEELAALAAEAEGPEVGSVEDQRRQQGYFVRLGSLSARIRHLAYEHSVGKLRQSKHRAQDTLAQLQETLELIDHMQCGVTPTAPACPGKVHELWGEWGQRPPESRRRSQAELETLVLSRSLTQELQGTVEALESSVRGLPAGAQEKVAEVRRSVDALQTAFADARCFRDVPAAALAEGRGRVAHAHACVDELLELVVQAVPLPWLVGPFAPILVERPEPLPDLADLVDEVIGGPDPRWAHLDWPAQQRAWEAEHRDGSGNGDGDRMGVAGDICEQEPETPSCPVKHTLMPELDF
Target sequence (Q8WTS1 whole entry, looked up): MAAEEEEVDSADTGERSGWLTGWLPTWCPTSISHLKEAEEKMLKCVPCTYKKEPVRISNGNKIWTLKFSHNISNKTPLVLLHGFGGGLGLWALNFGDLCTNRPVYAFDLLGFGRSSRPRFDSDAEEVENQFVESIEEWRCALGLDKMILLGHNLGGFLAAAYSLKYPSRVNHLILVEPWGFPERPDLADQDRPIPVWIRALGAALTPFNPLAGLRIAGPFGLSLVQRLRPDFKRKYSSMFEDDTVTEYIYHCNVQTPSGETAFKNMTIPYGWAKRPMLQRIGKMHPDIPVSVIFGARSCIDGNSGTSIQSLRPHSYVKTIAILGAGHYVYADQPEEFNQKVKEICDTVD
PRMT1 FP inh: PRMT1 (human) inhibition, primary screen. recombinant PRMT1, activity-based probe fluorescence polarization. AID 652257. hit rate 1.3% among 370,000. inhibition, % at 2.79 µM. Q99873;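 active means inhibition above about 21% made by adding two undisclosed values, limit read from the data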
NS3 helicase inh: blocks Hepatitis C virus NS3 helicase unwinding. AID 1800. NS3 helicase DNA unwinding, Cy5 molecular beacon fluorescence. inhibition, % at 10.9 µM. hit rate 0.56% among 290,000;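 active means inhibition above the mean of all tested compounds plus 3 SD, set per campaign, cut at about 35% in these data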;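 further: 0% = DMSO wells and 100% = thioflavine S control wells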
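System: NS3 helicase fragment of HCV / Schedule: 1 h at 25 °C / Control set: DMSO alone as 0% and 110 µM thioflavine S as 100% / Reagent: Cy5/quencher beacon DNA duplex and ATP to start / Technique: Cy5 fluorescence / Replication: singlicate / Evaluation: % inhibition of end-to-start signal ratio versus controls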
A3A deaminase: inhibitors of human APOBEC3A DNA deaminase | inhibition, % at 20 µM | AID 493011 | recombinant A3A, FAM/TAMRA ssDNA deamination fluorescence | hit rate 0.41% among 330,000 | P31941;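 active means at least 40% inhibition at 20 µM here, with at most 30% in a related deaminase screen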;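 further: plate controls were A3A with DMSO for no effect and wells lacking A3A enzyme for full effect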
core dimer inh: HCV core protein dimerization inhibition; hit rate 0.33% among 300,000; TR-FRET GST/Flag-core106 dimerization, 1536-well; AID 1899; inhibition, % at 5 µM;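 active means inhibition above the mean of all tested compounds plus 3 SD, set per screening campaign, cut at about 45% in these data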
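System – GST-tagged and Flag-tagged HCV core protein residues 1-106 · Repeats – one well for each compound · Technique – TR-FRET 671 and 617 nm emission · Doses – one concentration, 5 µM, in 0.5% DMSO · Times – 4 h, 22.5 °C incubation · Also added – Eu donor and XL665 acceptor anti-tag antibodies · Measure – percent inhibition of core106 dimerization signal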
A3G deaminase: inhibitors of human APOBEC3G DNA deaminase; recombinant A3G, ssDNA deamination FAM/TAMRA fluorescence; inhibition, % at 20 µM; Q9HC16; hit rate 0.28% among 330,000;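 active means inhibition of at least 40% at 20 µM, with no more than 30% in the related APOBEC3A deaminase screen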;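 further: plate controls were DMSO wells with A3G for no effect and wells lacking A3G enzyme for full effect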
ABHD5 PLIN5 conf: ABHD5-PLIN5 interaction inhibition, confirmed. shares compounds with ABHD5 PLIN5 PPI. inhibition, % at 4 µM. AID 651612. hit rate 67% among 2,200. biochemical ABHD5-PLIN5 interaction, luminescence; in the data active means inhibition above about 23%;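 further: 0% = DMSO vehicle wells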
HNF4 split-luc: HNF4 split-luciferase signal hit, counter-screen. hit rate 77% among 2,200. shares compounds with ABHD5 PLIN5 PPI. inhibition, % at 4 µM. HNF4 dimerization, luminescence, biochemical;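 active means mean inhibition across replicate wells exceeding the computed hit threshold, cut at about 13% in these data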;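 further: light from luciferase halves that rejoin when HNF4 fusion proteins dimerize; 0% = DMSO only wells and the 100% control is not given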
Starred values were filed as active, the others as inactive; x = no result shown.

SMILES	ABHD5 PLIN5 PPI	PRMT1 FP inh	NS3 helicase inh	A3A deaminase	core dimer inh	A3G deaminase	ABHD5 PLIN5 conf	HNF4 split-luc
COc1ccc(C(=O)OCC(=O)Nc2c(C)n(C)n(-c3ccccc3)c2=O)cc1OC	-6	-2	x	-4	x	-10	x	x
Cc1ccsc1CNC(=O)C1(C)CCN1C(=O)C(C)C (centres undefined)	3	-3	x	x	x	x	x	x
COc1ccc(C(=O)N(C)[C@H]2C[C@H]3c4[nH]c5ccccc5c4CCN3C(=O)[C@H]2CO)cc1	3	1	x	x	x	x	x	x
O=S(=O)(/C(=C\c1ccc(C(F)(F)F)cc1)c1nc2ccccc2[nH]1)c1ccccc1	86*	x	x	x	x	x	101*	96*
CCCCNc1ccc(S(N)(=O)=O)cc1[N+](=O)[O-]	x	x	5	2	6	-2	x	x
CC(C)(C)C(=O)OC12CCCN(C1)/C(=C/c1cccc(Cl)c1)C2 (centres undefined)	x	-5	x	x	x	x	x	x
Cc1ccc(NC(=O)c2cnccn2)c(Br)c1	100*	3	8	-3	-3	-4	2	1
CC(=O)Nc1cc[n+](CC(=O)c2cccc([N+](=O)[O-])c2)cc1	5	-4	-1	-6	-13	-5	x	x
CCNC(=O)C1(C)CCCN(C(=O)c2ccc3c(c2)C(C)(C)CCC3(C)C)C1 (centres undefined)	12	1	x	x	x	x	x	x
O=C(/C=C/Sc1ccccc1)c1ccccc1	35*	9	-5	-1	8	0	61*	47*
COC(=O)C1=C(C)N(Cc2ccc(C(F)(F)F)cc2)C(=NCc2ccccc2)NC1c1ccccc1 (centres undefined)	x	-3	x	x	x	x	x	x
CC(=O)c1cccc(NC(=O)C2C3C=CC(C3)C2C(=O)O)c1 (centres undefined)	1	2	-1	-1	-5	-8	x	x
CCN(CC)S(=O)(=O)c1ccc(N2CCc3ccccc3C2)nc1	44*	2	-11	-4	6	-6	61*	72*
CNCCCNC(=O)c1ccc(/C=N/O)nc1	1	3	-4	0	3	-7	x	x
O=C(NC1CCCCC1)C(CCc1ccccc1)N1CCc2ccccc2C1 (centres undefined)	-6	-3	x	x	x	x	x	x
CC(=O)Nc1cc(-c2cccc(NS(C)(=O)=O)c2)cn2c(-c3cccc(C(F)(F)F)c3)cnc12	-3	4	x	x	x	x	x	x
COc1ccc(-c2n[nH]c(=S)n2Cc2ccco2)cc1	-1	9	10	-3	1	36	x	x
COc1ccc(/C=C(/C(=O)c2cccs2)N2C=CC=CC2=C(C#N)C#N)cc1	33*	6	8	x	x	x	59*	81*
CCOC(=O)C(C(=O)OCC)C1OC(=O)c2cc3c(cc21)C(=O)OC3C(C(=O)OCC)C(=O)OCC (centres undefined)	32*	0	2	1	4	-1	42*	28*
CC1C(=O)NN=C1C(=O)N/N=C\C(Br)=C\c1ccccc1 (centres undefined)	34*	6	6	-5	x	-4	6	22*
COC[C@H]1CCCN1c1ccc2c(c1)OCCCN(C1CC1)S2(=O)=O	x	0	x	x	x	x	x	x
CN(C)Cc1c(O)ccc2c1O/C(=C\C=C\c1ccccc1)C2=O	29*	14	13	-6	-6	-8	20	24*
CCOC(=O)c1cnc2c(C)cccc2c1NCc1ccco1	24*	-1	9	2	1	1	4	8
CCOC(=O)c1ccccc1NC(=O)CSc1nc2[nH]ncc2c(=O)[nH]1	-2	-1	x	0	-2	-3	x	x
COc1ccc(S(=O)(=O)Nc2cccc3c2O[C@H](CN(C)C(=O)Nc2ccc(C(F)(F)F)cc2)[C@@H](C)CN([C@H](C)CO)C3=O)cc1	-4	6	x	-5	x	-13	x	x
SMILES	ABHD5 PLIN5 PPI	PRMT1 FP inh	NS3 helicase inh	A3A deaminase	core dimer inh	A3G deaminase	ABHD5 PLIN5 conf	HNF4 split-luc
COc1ccc(/C=C\c2nc(O)c([N+](=O)[O-])c(=O)[nH]2)cc1O	23*	-1	4	-4	8	-7	27*	30*
COC(=O)c1ccc(O)cc1	2	5	1	-6	x	-11	x	x
CC(C)C(NC(=O)c1ccc(Cl)c([N+](=O)[O-])c1)C(=O)NCc1ccccn1 (centres undefined)	-4	2	x	1	x	0	x	x
C#CCOCCOCCOCCNc1nc(N2CCN(C(=O)[C@H]([C@@H](C)CC)n3cc(CCCCN)nn3)CC2)nc(N2CCN(C(=O)[C@H](CCCCN)n3cc(CCC(=O)O)nn3)CC2)n1	2	0	x	-2	-8	-5	x	x
O=C1/C(=C\c2ccc(Cl)cc2)CCC1CNc1ccc(Cl)cc1 (centres undefined)	37*	21	x	x	x	x	60*	80*
Cc1ccc(S(=O)(=O)N2C[C@H]3n4c(=O)ccc(=O)n4C[C@H](OC(=O)NCC4CCCCC4)[C@@]3(O)C2)cc1	26*	3	x	x	x	x	63*	45*
O=C(O)c1cccc(NC2=C(Cl)C(=O)c3ccccc3C2=O)c1	38*	8	3	x	x	x	38*	24*
Cn1cnnc1Sc1ccc(/C=C/C(=O)c2ccc(O)cc2)cc1[N+](=O)[O-]	64*	3	3	-1	7	-3	87*	87*
O=C(CN1C(=O)S/C(=C\C=C\c2ccccc2)C1=O)Nc1ccc(O)cc1	30*	2	11	1	37	-6	12	3
O=C(Cc1ccccc1F)Nc1cc(Cl)ccc1N1CCCC1	-39	3	2	-2	-5	-6	x	x
Cc1ccccc1S(=O)(=O)NC(=O)C1(C)CCN1C(=O)Cc1ccc(C(C)(C)C)cc1 (centres undefined)	14	0	x	x	x	x	x	x
COc1ccccc1/C=C/C(=O)c1cc(Br)ccc1OC(=O)c1ccco1	66*	-3	-11	-1	6	3	94*	74*
CCn1cc(C(=O)NCCC(C)C)c(=O)c2cc(F)c(N3CCN(C)CC3)cc21	9	-3	-23	8	5	-5	x	x
CC(C)OC(=O)CN1C(=O)S/C(=C/c2ccc(N3CCCCC3)o2)C1=O	34*	16	20	-3	-20	-3	61*	102*
COCCCNC(=O)C[C@H]1C[C@H](C(=O)N2CCCCC2)[C@@]2(CCc3ccccc3)c3[nH]c4cc(-c5ccco5)ccc4c3CCN2C1=O	28*	4	x	4	x	4	12	26*
CCOC(=O)c1c(C)nc(C)c(C(=O)OCC)c1-c1ccccc1	2	x	6	1	-3	-1	x	x
CC1CCC/C=C/C(=O)c2c(O)cc(O)cc2CC(=O)O1 (centres undefined)	32*	4	x	6	0	-1	54*	70*
